Assay results reported in PubChem BioAssay AID504650 (Molecular Libraries Program, Specialized Chemistry Center, …, 2011).
Calls of active or inactive are those of the source.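 The calls were made as follows: active = IC50 at or below 10 µM; inactive = the rest.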

Molecular target: Transitional endoplasmic reticulum ATPase (Homo sapiens) (UniProt P55072)
Experiment: VCP ATP hydrolysis inhibition, purified enzyme – biochemical, dose response, round 3, SAR follow-up (AID 504650)
Conditions: purified p97 ATPase, Kinase-Glo luminescence
How it was run: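 System: Human p97 ATPase protein | Medium: Tris buffer pH 7.4 containing MgCl2 and EDTA | Reagent: ATP, 500 µM stock solution | Incubation: 10 min room-temperature enzyme–compound preincubation, 30 min 37 °C ATP reaction | Technique: Luminescent readout of unconsumed ATP (Kinase-Glo Plus) | Measure: IC50 from fit of percent remaining activity versus compound concentration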

Transitional endoplasmic reticulum ATPase (Homo sapiens), sequence (P55072 whole entry, looked up): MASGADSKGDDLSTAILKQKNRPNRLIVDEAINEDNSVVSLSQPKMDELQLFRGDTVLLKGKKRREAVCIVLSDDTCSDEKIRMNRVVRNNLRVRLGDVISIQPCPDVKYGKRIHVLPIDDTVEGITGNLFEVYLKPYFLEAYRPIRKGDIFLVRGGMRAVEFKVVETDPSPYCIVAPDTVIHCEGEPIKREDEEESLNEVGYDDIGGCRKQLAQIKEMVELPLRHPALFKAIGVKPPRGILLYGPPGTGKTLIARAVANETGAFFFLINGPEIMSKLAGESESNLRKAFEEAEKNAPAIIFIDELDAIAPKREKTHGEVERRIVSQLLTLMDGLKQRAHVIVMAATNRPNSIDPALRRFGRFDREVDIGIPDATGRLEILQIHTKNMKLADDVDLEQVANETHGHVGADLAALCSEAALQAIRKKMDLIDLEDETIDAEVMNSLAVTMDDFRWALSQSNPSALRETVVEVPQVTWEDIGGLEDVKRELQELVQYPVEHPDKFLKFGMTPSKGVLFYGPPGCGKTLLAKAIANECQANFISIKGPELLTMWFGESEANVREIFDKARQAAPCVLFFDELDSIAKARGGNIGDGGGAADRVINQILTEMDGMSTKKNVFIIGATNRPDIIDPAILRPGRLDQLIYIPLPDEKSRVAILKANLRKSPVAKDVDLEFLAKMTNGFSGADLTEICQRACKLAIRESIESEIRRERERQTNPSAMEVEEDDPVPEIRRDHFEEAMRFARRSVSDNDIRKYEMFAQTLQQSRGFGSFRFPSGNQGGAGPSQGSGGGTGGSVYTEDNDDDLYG

Row | SMILES | IC50
1 | COc1cccc2c(NCc3ccccc3)nc(NCc3cncs3)nc12 | inactive
2 | OCCOc1cccc2c(NCc3ccccc3)nc(N3CCOc4ccccc43)nc12 | 170 nM
3 | COc1cccc2c(NCc3ccccc3)nc(Nc3nc4ccccc4n3C)nc12 | 300 nM
4 | CN(c1ccccc1)c1nc(NCc2ccccc2)c2ccccc2n1 | > 30000 nM (inactive)
5 | COc1cccc2c(NCc3ccccc3)nc(Nc3cccc(F)c3)nc12 | 520 nM
6 | CCN(CC)CCOc1cccc2c(NCc3ccccc3)nc(N3CCOc4ccccc43)nc12 | 400 nM
7 | COc1cccc2c(NCc3ccccc3)nc(Nc3cccc(Cl)c3)nc12 | 500 nM
8 | COc1cccc2c(NCc3ccccc3)nc(-n3c(N)nc4cc(Cl)ccc43)nc12 | 700 nM
9 | COc1cccc2c(NCc3ccccc3)nc(Nc3cc(C)cc(F)c3)nc12 | 1500 nM
10 | c1ccc(CNc2nc(N3CCOc4ccccc43)nc3c2CCCC3)cc1 | 110 nM
11 | COc1cccc2c(NCC3CCCCC3)nc(N3CCOc4ccccc43)nc12 | 7400 nM
12 | c1ccc(CNc2nc(N3CCc4ccccc4C3)nc3ccccc23)cc1 | inactive
13 | COc1cccc2c(NCc3ccc(O)cc3)nc(N3CCOc4ccccc43)nc12 | 2400 nM
14 | COc1cccc2c(NCc3ccc(F)cc3)nc(N3CCOc4ccccc43)nc12 | 1900 nM
15 | COc1cccc2c(NCc3ccccc3)nc(-n3c(N)nc4cc(F)ccc43)nc12 | 80 nM
16 | COc1cccc2c(NCc3ccccc3)nc(NC(=O)Nc3ccccc3)nc12 | > 30000 nM (inactive)
17 | COc1cccc2c(NCc3ccccc3)nc(NC(C)c3ccccc3)nc12 (stereo unspecified) | inactive
18 | COc1cccc2c(NCc3ccccc3)nc(-n3c(N)nc4ccccc43)nc12 | 110 nM
19 | Nc1nc2ccccc2n1-c1nc(NCc2ccccc2)c2ccccc2n1 | 110 nM

Row | SMILES | IC50
20 | COc1cccc2c(NCc3ccccc3)nc(N(C)Cc3ccccc3)nc12 | 7000 nM
21 | COc1cccc2c(NCc3ccccc3)nc(-n3c(N)nc4cc(C)ccc43)nc12 | 240 nM
22 | COc1cccc2c(NCc3ccccc3)nc(N3CCN(C)CC3)nc12 | > 30000 nM (inactive)
23 | COc1cccc2c(NCc3ccccc3)nc(NCc3cccs3)nc12 | 1700 nM
24 | COc1cccc2c(NCc3ccccc3)nc(N3CCN(C)c4ccccc43)nc12 | 3100 nM
25 | CC(C)Nc1nc(Nc2cccc(Cl)c2)nc2ccccc12 | > 30000 nM (inactive)
26 | c1ccc2c(c1)OCCN2c1nc(N2CCOc3ccccc32)c2ccccc2n1 | > 30000 nM (inactive)
27 | c1ccc(CNc2ccnc(N3CCOc4ccccc43)n2)cc1 | 2900 nM
28 | COc1cccc2c(NCc3ccccn3)nc(N3CCOc4ccccc43)nc12 | inactive
29 | COc1ccc(-c2cccc3c(NCc4ccccc4)nc(N4CCOc5ccccc54)nc23)cc1 | 1100 nM
30 | CCCCOc1cccc2c(NCc3ccccc3)nc(N3CCOc4ccccc43)nc12 | 2630 nM
31 | COc1cccc2c(NCc3ccccc3)nc(Nc3nc4ccccc4s3)nc12 | 500 nM
32 | COc1cccc2c(NCc3ccccc3)nc(-n3c(N)nc4c(C)cccc43)nc12 | 45 nM
33 | COc1cccc2c(NCc3ccccc3)nc(N3CCN(C(C)=O)c4ccccc43)nc12 | 2700 nM
34 | COc1cccc2c(NCc3ccccc3)nc(-n3cnc4ccccc43)nc12 | 3300 nM
35 | c1ccc(CNc2nc(N3CCOc4ccccc43)nc3ccsc23)cc1 | 400 nM
36 | Nc1nc2ccccc2n1-c1nc2c(c(NCc3ccccc3)n1)CCCC2 | 50 nM
37 | c1ccc(CNc2nc(N3CCOc4ccccc43)nc3c(-c4ccccc4)cccc23)cc1 | 3500 nM
38 | Oc1cccc2c(NCc3ccccc3)nc(N3CCOc4ccccc43)nc12 | 1200 nM

Row | SMILES | IC50
39 | Cc1nc(N2CCOc3ccccc32)nc(NCc2ccccc2)c1C | 1100 nM
40 | COc1cccc2c(NCc3ccccn3)nc(N3CCNc4ccccc43)nc12 | > 30000 nM (inactive)
41 | COc1cccc2c(NCc3ccccc3)nc(N3CCNc4ccccc43)nc12 | 900 nM
42 | Clc1ccccc1-c1nc(N2CCCc3ccccc32)c2ccccc2n1 | > 30000 nM (inactive)
43 | COc1cccc2c(NCc3ccccc3)nc(N3CCOCC3)nc12 | inactive
44 | COc1cccc2c(NCc3ccccc3)nc(N3CCOc4ccccc43)nc12 | 200 nM
45 | Nc1nc2ccccc2n1-c1nccc(NCc2ccccc2)n1 | 2800 nM
46 | COc1cccc2c(NCc3ccccc3)nc(NCC3CCCCC3)nc12 | 5400 nM
47 | COc1cccc2c(NCc3ccccc3)nc(N3CCN(C(C)=O)CC3)nc12 | > 30000 nM (inactive)
48 | COCCOc1cccc2c(NCc3ccccc3)nc(N3CCOc4ccccc43)nc12 | 600 nM
49 | COc1cccc2c(NCc3ccccc3)nc(-n3c(N)nc4cc(Br)ccc43)nc12 | 800 nM
50 | N#CCOc1cccc2c(NCc3ccccc3)nc(N3CCOc4ccccc43)nc12 | 400 nM
51 | COc1ccc2c(c1)nc(N)n2-c1nc(NCc2ccccc2)c2cccc(OC)c2n1 | 480 nM
52 | COc1cccc2c(NCc3ccccc3O)nc(N3CCOc4ccccc43)nc12 | 4600 nM
53 | COc1cccc2c(NCc3cccs3)nc(N3CCOc4ccccc43)nc12 | 1200 nM
54 | COc1cccc2c(NCc3ccccc3)nc(-n3c(N)nc4cc(C)c(C)cc43)nc12 | 2000 nM
55 | COc1cccc2c(NCc3ccccc3)nc(-n3c(=O)oc4ccccc43)nc12 | 110 nM
56 | COc1cccc2c(NCc3ccccc3)nc(Nc3ccccc3O)nc12 | 2600 nM
